Source: PubChem (Sanford-Burnham Center for Chemical Genomics)
Scp1 inh = Scp-1 phosphatase inhibitors, primary screen, biochemical, colorimetric, uHTS. Carboxy-terminal domain RNA polymerase II polypeptide A small phosphatase 1 (Homo …. Recombinant Scp1, phosphopeptide, malachite green phosphate absorbance. inhibition, % at 20 µM. 340,000 tested, 0.88% active;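 active means inhibition above about 50% at 20 µM, limit read from the data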;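 further: plate controls were DMSO wells with enzyme for no effect and wells lacking enzyme for full effect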
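Material – SCP-1 phosphatase catalytic domain, residues 76-261 · Buffer or medium – Acidic Tris acetate buffer with magnesium and detergent · Also added – Phospho 17-mer peptide substrate · Compound – single 20 µM dose, 1% DMSO · Times – 45 min room-temperature reaction, 5 min colour, 30 min stabiliser · Technique – Phosphate-binding colour reagent, absorbance read at 630 nm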
DNMT1 inh = human DNMT1 methyltransferase inhibitors, primary screen, biochemical, molecular beacon, fluorescence, HinP1I cleavage, uHTS | AID 588458, 2011 | inhibition (reported as % activation of signal), % at 10 µM | 360,000 tested, 0.83% active; in the data active means inhibition above about 50%
LMPTP block = LMPTP phosphatase inhibitors, primary screen, biochemical, fluorescence intensity, uHTS; Low molecular weight phosphotyrosine protein phosphatase (Homo sapiens), P24666; recombinant LMPTP-A, OMFP fluorogenic substrate; inhibition, % at 20 µM; 360,000 tested, 0.22% active;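 active means compounds that cut the enzyme signal by at least half of the control window in the single-dose screen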;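 further: plate controls were DMSO wells with enzyme plus substrate for no effect and substrate without enzyme for full effect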
Target sequence (P24666 whole entry, looked up): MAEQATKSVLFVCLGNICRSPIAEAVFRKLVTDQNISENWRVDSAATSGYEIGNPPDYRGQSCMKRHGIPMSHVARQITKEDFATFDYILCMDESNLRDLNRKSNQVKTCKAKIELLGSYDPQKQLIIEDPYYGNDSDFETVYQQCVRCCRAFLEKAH
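Test system: LMPTP-A phosphatase enzyme; input: 0.625 nM LMPTP-A final; reagent: OMFP substrate, 400 µM final; compound dosing: 20 µM single dose, 3% DMSO; incubation: 50 min dark incubation at room temperature; measured by: endpoint fluorescence intensity from OMFP dephosphorylation; measure: % inhibition relative to no-enzyme and uninhibited control wells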
STEP inh = STEP phosphatase inhibitors, primary screen, biochemical, fluorescence intensity, uHTS | 360,000 tested, 0.25% active | recombinant STEP, OMFP fluorogenic substrate | Tyrosine-protein phosphatase non-receptor type 5 (Homo sapiens), P54829 | inhibition, % at 20 µM | AID 588621, 2011;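 active means inhibition at 20 µM, scaled per plate between control wells, above about 37%, limit read from the data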;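 further: 0% = DMSO with enzyme and substrate and 100% = substrate only without enzyme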
Target sequence (P54829 whole entry, looked up): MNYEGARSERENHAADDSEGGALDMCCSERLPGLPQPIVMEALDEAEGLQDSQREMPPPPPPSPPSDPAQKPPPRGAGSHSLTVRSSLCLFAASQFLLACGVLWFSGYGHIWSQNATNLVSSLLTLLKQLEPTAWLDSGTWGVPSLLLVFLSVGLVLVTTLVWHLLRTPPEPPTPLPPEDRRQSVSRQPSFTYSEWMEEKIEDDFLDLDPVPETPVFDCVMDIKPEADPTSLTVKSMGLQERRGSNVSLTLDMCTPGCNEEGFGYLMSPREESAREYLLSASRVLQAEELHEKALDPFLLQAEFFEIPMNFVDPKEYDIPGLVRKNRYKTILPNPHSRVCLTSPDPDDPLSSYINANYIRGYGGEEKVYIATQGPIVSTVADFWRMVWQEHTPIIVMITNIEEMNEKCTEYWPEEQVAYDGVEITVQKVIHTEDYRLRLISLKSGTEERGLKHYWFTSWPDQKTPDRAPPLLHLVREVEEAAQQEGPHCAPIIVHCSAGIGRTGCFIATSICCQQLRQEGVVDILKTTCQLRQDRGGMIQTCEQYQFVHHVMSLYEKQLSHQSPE
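Measure: Control-normalized % inhibition with plate pattern correction | Test system: STEP phosphatase, cell-free reaction | Medium: pH 6.0 Bis-Tris with DTT and Tween 20 | Technique: Fluorescence, 480/540 nm | Times: Reaction 20 min, ambient temperature | Doses: Single compound dose of 20 µM, 1% DMSO final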
Rpn11 block = Rpn11 (PSMD14) deubiquitinase inhibitors, primary screen, biochemical, fluorescence polarization, uHTS | 26S proteasome non-ATPase regulatory subunit 14 (Homo sapiens), O00487 | human 26S proteasome, Ub4-pepOG fluorescence polarization; 20S core pre-blocked with epoxomicin | inhibition, % at 20 µM | 360,000 tested, 0.59% active;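 active means inhibition at 20 µM, scaled to each plate's controls, above about 33%, limit read from the data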
Rpn11 inh conf = Rpn11 (PSMD14) deubiquitinase inhibitors, confirmation, biochemical, fluorescence polarization, single concentration | inhibition, % at 20 µM | purified human 26S proteasome, Ub4-pepOG fluorescence polarization; proteasome pretreated with epoxomicin | 1,900 tested, 29% active | shares compounds with Rpn11 block
MMP-2 counter = MMP-2 enzyme inhibition, confirmation, counter-screen for RPN11 inhibitor project, biochemical, fluorescence, single concentration; shares compounds with Rpn11 block; 1,900 tested, 4% active; AID 602330, 2012; inhibition, % at 20 µM; recombinant MMP-2, FRET peptide cleavage fluorescence;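 further: human MMP-2 activated beforehand with APMA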
Thrombin FP = bovine thrombin protease inhibition, confirmation, counter-screen for Rpn11 inhibitor project, biochemical, fluorescence polarization, single concentration | AID 602333, 2012 | bovine thrombin cleavage of Ub4-pepOG | shares compounds with Rpn11 block | 1,900 tested, 13% active | inhibition, % at 20 µM;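 active means mean inhibition at least 40% at 20 µM, or signal 3 deviations below plate average, so some actives read negative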;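 further: plate controls were thrombin with DMSO for no effect and buffer wells lacking thrombin for full effect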
Starred values were filed as active, the others as inactive; . = not tested or not shown. This is a sample that favours compounds with a hit; in the whole collection about 2% have one here. Unless noted, no stated cut-off is given here; in the data, active means inhibition above about 40%; inactive means the rest.

SMILES | Scp1 inh | DNMT1 inh | LMPTP block | STEP inh | Rpn11 block | Rpn11 inh conf | MMP-2 counter | Thrombin FP
CN(C)C=Nc1ccc([N+](=O)[O-])c2ccccc12 | . | -10 | 1 | -1 | 3 | . | . | .
Cn1c(C(=O)NCCN2CCCCCC2)cc2c(=O)n(C)c3ccccc3c21 | -4 | 16 | 43 | 5 | 84* | 4 | -32 | -7
COc1ccc2o/c(=N/NC(=O)c3cccs3)c(C(N)=O)cc2c1 | 8 | 1 | 2 | 1 | 44* | 70* | -28 | 43*
CC1(C)Cc2c(C#N)c(SCCC#N)nc(N3CCOCC3)c2CS1 | -4 | -3 | 13 | 1 | 67* | 3 | -19 | -2
CCN1C(=O)c2cccc3c(NC(=O)c4ccc(S(=O)(=O)N5CCOCC5)cc4)ccc1c23 | -12 | -5 | 1 | 3 | 75* | 5 | -16 | -1
CCc1cccc(CC)c1NC(=O)CN1CC(C)SC1=NC1CCCCC1 (stereo unspecified) | -5 | -4 | -2 | 1 | 61* | -13 | -7 | -4
CC(=O)Nc1ccc(S(=O)(=O)NCCC(=O)OC(C)C(=O)NC2(C#N)CCCCC2)cc1 (stereo unspecified) | -4 | -4 | 0 | 3 | -3 | . | . | .
CC(C)N1CCc2c(sc(NC(=S)NC(=O)c3ccccc3)c2C#N)C1 | 4 | -3 | 24 | -5 | . | . | . | .
CCOc1cc(/C=C/c2cccc[n+]2C)ccc1OCC(=O)Nc1ccc(C)cc1 | 4 | 0 | 0 | -4 | 0 | . | . | .
Cc1sc2nc3c4ccccc4c(NCc4ccco4)nn3c(=O)c2c1C | -5 | 1 | 5 | -1 | 47* | 0 | -13 | -6
Nc1cc2c(cc1Br)-c1ccccc1C2=NO | 7 | 3 | 2 | -4 | -2 | . | . | .
CCCOc1ccc(-c2nnn(CC(=O)c3c[nH]c4ccccc34)n2)cc1 | -12 | 14 | 3 | 1 | 50* | 34 | -43 | -19
Nc1ncnc(Sc2ccc(Cl)cc2)c1[N+](=O)[O-] | 1 | 5 | -2 | 9 | 44* | 1 | 28 | 8
Cc1ccsc1/C=N/n1c(-c2cc(-c3ccccc3)n[nH]2)n[nH]c1=S | 4 | 0 | 10 | 4 | 53* | 100* | 20 | 14
Cc1ccc(NC(=O)Cn2cnc([N+](=O)[O-])c2)cc1C | -10 | 0 | 0 | -2 | -2 | . | . | .
COC(=O)[C@]1(Cc2ccccc2)N[C@H](c2ccc(-c3cccc(Cl)c3)c(OC)c2)[C@@H]2C(=O)N(C)C(=O)[C@@H]21 | 0 | -18 | 4 | 4 | 19 | . | . | .
CCn1c2ccccc2c2cc(NC(=O)c3ccc(=O)oc3)ccc21 | 0 | -2 | 5 | 8 | -13 | . | . | .
C#CCN1C(=O)S/C(=C\c2ccc(-c3ccc(Cl)c(C(=O)O)c3)o2)C1=O | 38 | 14 | 0 | 14 | 13 | . | . | .
N#CCCN(Cc1cccnc1)C(=S)NC(=O)c1ccccc1 | -15 | 0 | 0 | 2 | 8 | . | . | .
CCCCN(C(=O)c1cccc(S(=O)(=O)N2CCCC2)c1)c1c(N)n(CCC)c(=O)[nH]c1=O | 6 | 6 | -1 | -2 | -5 | . | . | .
O=C(O)c1cc(-c2ccc(/C=N/Nc3ccc([N+](=O)[O-])cn3)o2)ccc1Cl | 44 | 9 | 5 | 7 | 76* | 1 | -15 | 22
C/C=C(\C)C(=O)NNC(=O)c1sc(-c2ccccc2)nc1C | -4 | -2 | -2 | -1 | -6 | . | . | .
COc1cccc(-c2noc(CCC(=O)NCC3CCCO3)n2)c1 (stereo unspecified) | 0 | -2 | 0 | 0 | 3 | . | . | .
CCOC(=O)C1=C(C)Nc2sc(C(=O)c3ccc(C)cc3)c(N)c2C1c1ccc(C(=O)OC)cc1 (stereo unspecified) | -9 | -14 | 3 | 1 | 41* | -6 | 41* | -18
CC(C)C[C@H]1CN([C@@H](Cc2ccccc2)CN2CCC[C@H]2CN2C(=O)C(=O)NC[C@@H]2Cc2ccc(O)cc2)C(=O)C(=O)N1CC1CCCCCC1 | . | . | 4 | . | . | . | . | .
SMILES | Scp1 inh | DNMT1 inh | LMPTP block | STEP inh | Rpn11 block | Rpn11 inh conf | MMP-2 counter | Thrombin FP
Cc1cc(O)c(C(C)C)cc1N=Cc1ccccc1[N+](=O)[O-] | -15 | -11 | 1 | 0 | 1 | . | . | .
CO/N=C(/C(=O)N[C@@H]1C(=O)N2C(C(=O)O)=CCS[C@H]12)c1cnc(N)s1 | . | 98* | 14 | 78* | 64* | 85* | 37 | 15
O=C(N/N=C/C=C/c1ccco1)c1cnccn1 | 5 | 11 | 0 | 1 | -7 | . | . | .
Cc1ccc(NS(=O)(=O)c2ccc(-n3cccn3)cc2)c(Cl)c1 | . | 0 | 1 | -2 | -4 | . | . | .
CCOC(=O)c1nnn2c1nc(Nc1cccc(C(F)(F)F)c1)c1ccccc12 | 24 | 3 | 12 | 24 | 64* | 7 | -8 | 1
O=C(CCc1ccccc1)NC(c1cccs1)c1cc(Cl)c2cccnc2c1O (stereo unspecified) | -17 | 7 | 2 | 1 | 16 | . | . | .
COc1ccc2c(/C=C/c3cc[n+](C)cc3)c[nH]c2c1 | -3 | -10 | 2 | -3 | 52* | 68* | -38 | 72*
CC[n+]1ccccc1/C=C/c1ccc(N(C)C)cc1 | 8 | 1 | 5 | 1 | 96* | 84* | -92 | 88*
CCOC(=O)c1cc(-c2ccc(/C=N\n3cnnc3)o2)ccc1Cl | 3 | -3 | 0 | -3 | 3 | . | . | .
CC(=O)Oc1ccc(CCC(C)OC(C)=O)cc1 (stereo unspecified) | -3 | 0 | -1 | -2 | 58* | -14 | 0 | -12
Cc1cccc(N2CCN(S(=O)(=O)c3cc4c(cc3Cl)NC(=O)CO4)CC2)c1C | -1 | 11 | -1 | 0 | 44* | 38 | -18 | 18
COC(=O)c1sc2nc(CSc3ccc(Br)cc3)[nH]c(=O)c2c1C | -8 | -2 | 2 | 1 | 76* | 50* | -20 | -2
CCc1cc(CNC(=O)C2CCC(=O)N(CCc3ccc(OC)cc3)C2)on1 (stereo unspecified) | -8 | 3 | -2 | 2 | 85* | -14 | -58 | -12
